ChEMBL document CHEMBL3351355, “Structure-affinity/activity relationships of 1,4-dioxa-spiro[4.5]decane based ligands at α1 and 5-HT1A receptors” (Eur J Med Chem, 2014)

Key:
[1] = biological target: T1, Alpha-1D adrenergic receptor (Homo sapiens, UniProt P25100); experiment: Displacement of [3H]prazosin from human recombinant alpha1D adrenoceptor expressed in CHO cells after 30 mins by liquid scintillation counting; format: cell-based
T1 sequence (P25100 whole entry): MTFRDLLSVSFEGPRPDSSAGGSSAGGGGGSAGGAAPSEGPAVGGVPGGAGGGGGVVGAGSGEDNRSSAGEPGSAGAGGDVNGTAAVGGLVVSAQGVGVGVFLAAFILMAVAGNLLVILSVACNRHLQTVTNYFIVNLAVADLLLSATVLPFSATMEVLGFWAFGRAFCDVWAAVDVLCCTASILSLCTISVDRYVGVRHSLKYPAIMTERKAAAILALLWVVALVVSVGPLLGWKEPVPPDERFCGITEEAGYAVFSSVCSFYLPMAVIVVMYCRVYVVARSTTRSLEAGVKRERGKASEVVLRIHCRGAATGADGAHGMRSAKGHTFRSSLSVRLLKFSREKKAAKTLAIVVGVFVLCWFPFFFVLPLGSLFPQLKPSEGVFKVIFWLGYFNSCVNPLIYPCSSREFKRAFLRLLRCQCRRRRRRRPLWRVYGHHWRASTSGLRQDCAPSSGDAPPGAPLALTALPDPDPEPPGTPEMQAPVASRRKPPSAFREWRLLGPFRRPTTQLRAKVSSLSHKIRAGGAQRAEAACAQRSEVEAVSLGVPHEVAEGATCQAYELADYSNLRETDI
Outline: (§1)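 CHO cells were stably transfected by electroporation with each human α1 subtype. Membranes (70 µg protein) were incubated in 50 mM Tris pH 7.4 with 0.1–0.4 nM [3H]prazosin and competitor (1 pM–1 µM) for 30 min at 25 °C. Nonspecific binding with 10 µM tamsulosin. Filtration and scintillation counting. pKi from 2–3 experiments in duplicate.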

[2] = biological target: T2, 5-hydroxytryptamine receptor 1A (Homo sapiens, UniProt P08908); experiment: Displacement of [3H]8-OH-DPAT from human recombinant 5-HT1A receptor expressed in HeLa cells after 30 mins by liquid scintillation counting; format: cell-based
T2 sequence (P08908 whole entry): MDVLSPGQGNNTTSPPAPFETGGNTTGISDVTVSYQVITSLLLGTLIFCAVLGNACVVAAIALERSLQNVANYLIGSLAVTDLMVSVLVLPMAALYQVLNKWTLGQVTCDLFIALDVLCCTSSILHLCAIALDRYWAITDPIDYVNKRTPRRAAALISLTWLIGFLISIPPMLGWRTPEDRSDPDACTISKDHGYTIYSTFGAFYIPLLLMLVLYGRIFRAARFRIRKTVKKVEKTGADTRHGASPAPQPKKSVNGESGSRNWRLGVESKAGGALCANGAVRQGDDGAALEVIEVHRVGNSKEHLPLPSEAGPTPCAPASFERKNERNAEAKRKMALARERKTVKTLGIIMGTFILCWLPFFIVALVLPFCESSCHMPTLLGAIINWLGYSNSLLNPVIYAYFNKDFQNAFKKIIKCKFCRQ
Outline: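 HeLa cells stably carrying genomic clone G-21 were grown in DMEM with 10% FCS, then lysed in Tris/EDTA pH 7.4. Membranes (80–90 µg protein) were incubated in 50 mM Tris, 2.5 mM MgCl2, 10 µM pargyline, pH 7.4, with 1 nM [3H]8-OH-DPAT and competitor (1 pM–1 µM) for 30 min at 30 °C, in triplicate. Nonspecific binding with 10 µM 5-HT. pKi from 2–3 experiments.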

[3] = biological target: T3, Alpha-1B adrenergic receptor (Rattus norvegicus) (UniProt P15823); experiment: Antagonist activity at alpha1B adrenoceptor in Wistar rat spleen assessed as phenylephrine-induced contractions after 30 mins
T3 sequence (whole entry): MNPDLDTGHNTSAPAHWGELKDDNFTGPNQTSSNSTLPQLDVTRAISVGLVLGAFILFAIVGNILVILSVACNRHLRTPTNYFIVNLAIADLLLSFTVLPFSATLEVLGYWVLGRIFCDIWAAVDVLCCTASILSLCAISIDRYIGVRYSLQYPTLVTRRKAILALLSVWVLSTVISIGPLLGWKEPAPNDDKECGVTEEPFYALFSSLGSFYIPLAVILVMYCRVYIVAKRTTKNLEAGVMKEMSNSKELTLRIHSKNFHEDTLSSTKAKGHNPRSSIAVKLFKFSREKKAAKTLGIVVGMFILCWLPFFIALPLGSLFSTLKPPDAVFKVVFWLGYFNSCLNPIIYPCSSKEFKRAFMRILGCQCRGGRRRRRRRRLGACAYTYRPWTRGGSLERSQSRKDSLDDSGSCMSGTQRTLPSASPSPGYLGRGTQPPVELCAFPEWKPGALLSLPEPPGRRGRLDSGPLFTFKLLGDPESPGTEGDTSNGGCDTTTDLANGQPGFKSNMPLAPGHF
Outline: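 Spleen strips (bisected longitudinally) in Krebs with 4 µM propranolol, 1 g resting tension, 2 h equilibration. Cumulative phenylephrine curves recorded isometrically at 30 min intervals, the first discarded and the second used as control. Antagonist pre-equilibrated 30 min before a repeat agonist curve.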

Rattus norvegicus [4] = species: Rattus norvegicus; experiment: Selectivity ratio of Kb for alpha1D adrenoceptor in Wistar rat thoracic aorta to Kb for alpha1A adrenoceptor in Wistar rat vas deferans; format: tissue-based
Rattus norvegicus [5] = species: Rattus norvegicus; experiment: Selectivity ratio of Kb for alpha1D adrenoceptor in Wistar rat thoracic aorta to Kb for alpha1B adrenoceptor in Wistar rat spleen; format: tissue-based
Rattus norvegicus [6] = species: Rattus norvegicus; experiment: Selectivity ratio of Kb for alpha1B adrenoceptor in Wistar rat spleen to Kb for alpha1A adrenoceptor in Wistar rat vas deferans; format: tissue-based
[7] = biological target: T4, Alpha-1B adrenergic receptor (Homo sapiens, UniProt P35368); experiment: Displacement of [3H]prazosin from human recombinant alpha1B adrenoceptor expressed in CHO cells after 30 mins by liquid scintillation counting; format: cell-based; outline: as §1
T4 sequence (P35368 whole entry): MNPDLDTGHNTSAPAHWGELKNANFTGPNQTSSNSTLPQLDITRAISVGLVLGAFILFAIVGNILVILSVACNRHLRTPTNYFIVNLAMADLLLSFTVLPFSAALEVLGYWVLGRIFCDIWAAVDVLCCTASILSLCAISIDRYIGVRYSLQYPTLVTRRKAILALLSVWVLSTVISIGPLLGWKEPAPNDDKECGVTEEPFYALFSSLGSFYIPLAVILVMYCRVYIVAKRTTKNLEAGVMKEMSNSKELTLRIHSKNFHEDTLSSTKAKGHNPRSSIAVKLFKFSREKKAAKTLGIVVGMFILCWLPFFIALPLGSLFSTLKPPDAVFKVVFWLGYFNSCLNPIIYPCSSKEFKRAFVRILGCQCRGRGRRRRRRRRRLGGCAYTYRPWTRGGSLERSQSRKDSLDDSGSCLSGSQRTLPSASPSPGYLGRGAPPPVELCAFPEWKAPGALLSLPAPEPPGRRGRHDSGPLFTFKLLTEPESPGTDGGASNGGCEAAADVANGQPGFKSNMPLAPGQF

| SMILES | Ki [1] | Ki [2] | pKb [3] | Ratio (Rattus norvegicus [4]) | Ratio (Rattus norvegicus [5]) | Ratio (Rattus norvegicus [6]) | Ki [7] |
| --- | --- | --- | --- | --- | --- | --- | --- |
| COc1ccccc1N1CCN(CC2COC3(CCS(=O)(=O)CC3)O2)CC1 (stereo unspecified) | 51.3 nM | 81.3 nM | 7.66 | 0.72 | 0.34 | 2.09 | 288 nM |
| COc1ccccc1N1CCN(CC2COC3(CCN(S(=O)(=O)c4ccc(OC(F)(F)F)cc4)CC3)O2)CC1 (stereo unspecified) | 26.3 nM | 69.2 nM | 7.74 | 2.45 | 0.42 | 5.75 | 148 nM |
| COc1ccccc1N1CCN(CC2COC3(CCN(C(=O)NC(C)(C)C)CC3)O2)CC1 (stereo unspecified) | 35.5 nM | 87.1 nM | 7.42 | 0.08 | 0.13 | 0.61 | 129 nM |
| COc1ccccc1N1CCN(CC2COC3(CCN(C(=O)C(F)(F)F)CC3)O2)CC1 (stereo unspecified) | 417 nM | 324 nM | 8 | 3.39 | 0.31 | 10.7 | 1000 nM |
| COc1ccccc1N1CCN(CC2COC3(CCN(C(C)=O)CC3)O2)CC1 (stereo unspecified) | 89.1 nM | 64.6 nM | 7.72 | 0.2 | 0.05 | 3.55 | 1000 nM |
| CCCCNC(=O)N1CCC2(CC1)OCC(CN1CCN(c3ccccc3OC)CC1)O2 (stereo unspecified) | 19.1 nM | 79.4 nM | 7.4 | 0.81 | 0.77 | 1.04 | 240 nM |
| COc1ccccc1N1CCN(CC2COC3(CCN(S(=O)(=O)c4cccc([N+](=O)[O-])c4)CC3)O2)CC1 (stereo unspecified) | 0.912 nM | 43.7 nM | 8.14 | 1.02 | 0.69 | 1.48 | 69.2 nM |
| COc1ccccc1N1CCN(CC2COC3(CCN(C(=O)C4CCCN4)CC3)O2)CC1 (stereo unspecified) | 26.9 nM | 36.3 nM | 7.86 | 0.19 | 0.07 | 2.69 | 158 nM |
| COc1ccccc1N1CCN(CC2COC3(CCOCC3)O2)CC1 (stereo unspecified) | 25.1 nM | 46.8 nM | 7.17 | 0.6 | 1.44 | 0.41 | 324 nM |
| COc1ccccc1N1CCN(CC2COC3(CCN(C(=O)C4CCCCC4)CC3)O2)CC1 (stereo unspecified) | 39.8 nM | 20.4 nM | 7.33 | 1.17 | 0.49 | 2.4 | 110 nM |
| COc1ccccc1N1CCN(CC2COC3(CCN(C(=O)c4ccccc4)CC3)O2)CC1 (stereo unspecified) | 20.4 nM | 58.9 nM | 8.19 | 0.55 | 0.18 | 3.02 | 67.6 nM |
| COc1ccccc1N1CCN(CC2COC3(CCN(S(=O)(=O)c4ccc(C)cc4)CC3)O2)CC1 (stereo unspecified) | 10.7 nM | 26.9 nM | 7.91 | 0.36 | 0.11 | 3.23 | 8.32 nM |
| COc1ccccc1N1CCN(CC2COC3(CCN(c4ccccc4)CC3)O2)CC1 (stereo unspecified) | 8.13 nM | 15.8 nM | 7.56 | 0.44 | 0.74 | 0.6 | 155 nM |
| COc1ccccc1N1CCN(CC2COC3(CCN(Cc4ccccc4)CC3)O2)CC1 (stereo unspecified) | 4.68 nM | 14.5 nM | 7.18 | 7.58 | 26.3 | 0.29 | 16.6 nM |
| COc1ccccc1N1CCN(CC2COC3(CCN(S(=O)(=O)c4ccccc4)CC3)O2)CC1 (stereo unspecified) | 12.3 nM | 52.5 nM | 7.94 | 0.37 | 0.13 | 2.88 | 85.1 nM |
| COc1ccccc1N1CCN(CC2COC3(CCN(c4ccccn4)CC3)O2)CC1 (stereo unspecified) | 22.9 nM | 8.91 nM | 7.86 | 0.17 | 0.1 | 1.7 | 1000 nM |
| COc1ccccc1N1CCN(CC2COC3(CCN(C(=O)Nc4ccccc4)CC3)O2)CC1 (stereo unspecified) | 13.2 nM | 33.1 nM | 8.18 | 1.09 | 0.12 | 9.12 | 81.3 nM |
| COc1ccccc1N1CCN(CC2COC3(CCN(C(=O)c4ccco4)CC3)O2)CC1 (stereo unspecified) | 28.2 nM | 42.7 nM | 7.69 | 0.89 | 0.49 | 1.82 | 158 nM |
| COc1ccccc1N1CCN(CC2COC3(CCN(S(=O)(=O)c4cccs4)CC3)O2)CC1 (stereo unspecified) | 9.77 nM | 60.3 nM | 8.05 | 0.64 | 0.16 | 3.89 | 85.1 nM |
| COc1ccccc1N1CCN(CC2COC3(CCN(S(=O)(=O)c4ccc(Cl)cc4)CC3)O2)CC1 (stereo unspecified) | 7.08 nM | 37.2 nM | 7.36 | 1.35 | 1.02 | 1.32 | 69.2 nM |
| COc1ccccc1N1CCN(CC2COC3(CCCCC3)O2)CC1 (stereo unspecified) | > 1000 nM | 5.13 nM | 6.72 | 12.6 | 14.4 | 0.87 | 126 nM |
| COc1ccccc1N1CCN(CC2COC3(CCN(S(=O)(=O)c4ccc([N+](=O)[O-])cc4)CC3)O2)CC1 (stereo unspecified) | 5.75 nM | 24.5 nM | 7.75 | 1.9 | 1.86 | 1.02 | 110 nM |
| COc1ccccc1N1CCN(CC2COC3(CCNCC3)O2)CC1 (stereo unspecified) | 37.2 nM | 158 nM | 7.78 | 0.14 | 0.13 | 1.09 | 42.7 nM |
